Bioassay records: PubChem BioAssay, several laboratories
ADAM10 inh: inhibits human ADAM10; O14672; recombinant ADAM10, EDANS/DABCYL FRET peptide cleavage, 3 h; inhibition, % at 7 µM; 370,000 compounds, 0.62% hits; AID 720582;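 active = inhibition above a per-campaign cutoff equal to the mean of compounds falling between control-based bounds plus 3 SD, cut at about 20% in these data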
Target sequence (O14672 214-748 limits assumed): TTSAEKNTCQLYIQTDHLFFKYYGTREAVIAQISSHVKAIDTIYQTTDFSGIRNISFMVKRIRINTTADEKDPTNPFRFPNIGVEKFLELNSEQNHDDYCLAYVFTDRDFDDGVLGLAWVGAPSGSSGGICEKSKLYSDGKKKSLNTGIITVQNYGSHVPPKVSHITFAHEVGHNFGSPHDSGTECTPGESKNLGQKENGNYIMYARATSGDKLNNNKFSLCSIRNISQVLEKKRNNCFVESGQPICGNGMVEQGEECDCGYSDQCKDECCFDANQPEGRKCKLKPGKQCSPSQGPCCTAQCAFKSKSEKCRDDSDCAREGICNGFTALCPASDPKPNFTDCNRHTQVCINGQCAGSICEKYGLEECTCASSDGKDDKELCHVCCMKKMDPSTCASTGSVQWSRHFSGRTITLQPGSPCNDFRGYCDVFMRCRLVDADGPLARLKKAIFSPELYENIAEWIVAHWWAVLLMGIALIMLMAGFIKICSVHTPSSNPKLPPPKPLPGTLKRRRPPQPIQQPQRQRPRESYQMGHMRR
Tn6 DDE FP: DD(E)-Tn6 binding inhibition, primary FP screen; Fibrin DD(E) TRITC-Tn6 fluorescence polarization displacement; inhibition, % at 8.3 µM; 370,000 compounds, 0.21% hits;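 active = inhibition above a per-campaign cutoff: mean of compounds within control limits plus 3 SD, cut at about 15% in these data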
MT1-MMP act inh: MT1-MMP (human) activation inhibition. AID 651647. P50281. 360,000 compounds, 0.061% hits. GFP/RFP ratio change, % at 20 µM. HT1080 RFP-PRO-GFP cells, GFP/RFP ratio fluorescence, overnight; percent of plate control window, DMSO zero;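 active = GFP/RFP ratio change of at least 30% with cell ATP level not reduced by more than half and red fluorescence within 50% of control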
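Assay system: HT1080 RFP-PRO-GFP cells | Dosing: 20 µM single dose, 1% DMSO | Incubation: Cells overnight before dosing, compound overnight, 37 °C, 5% CO2 | Evaluation: GFP/RFP fluorescence ratio | Control set: DMSO-only wells and HT1080 RFP-L50D-GFP cell wells as references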
ADAM17 inh: ADAM17 inhibition, QFRET primary screen | P78536 | inhibition, % at 6.95 µM | 370,000 compounds, 0.83% hits | AID 720648 | recombinant ADAM17, EDANS/DABCYL FRET peptide cleavage;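 active = inhibition above the mean of compounds lying between control limits plus 3 SD, set per campaign, cut at about 8.5% in these data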
DDE Tn7 FP inh: inhibitors of Tn7 peptide binding to human fibrin DD(E). FP displacement of FITC-Tn7 peptide from fibrin DD(E); 0% = median of compound wells per plate. inhibition, % at 8.3 µM. 370,000 compounds, 0.13% hits. AID 720508;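 active = inhibition above the mean of compounds falling within the control limits plus 3 SD of them, cut at about 14% in these data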
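Assay system: Fibrin-DD(E) protein isolated from polymerized human fibrin clots; read-out basis: percent inhibition; medium: Tris/NaCl/CaCl2 buffer, pH 7.8; signal: FP measurement; incubation: 10 min plus 3 h, room temperature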
ADAM10 ctr: counter-screen for ADAM17 exosite inhibitors: inhibitors of human ADAM10; shares compounds with ADAM17 inh; AID 743256; 2,900 compounds, 47% hits; recombinant ADAM10, EDANS/DABCYL FRET peptide cleavage, 3 h; inhibition, % at 6.95 µM;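 active = mean inhibition over the triplicate runs exceeds the activity threshold set in the earlier primary screen, cut at about 20% in these data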
ADAM17 confirm: confirmation of inhibitors of human ADAM17; inhibition, % at 6.95 µM; recombinant ADAM17, EDANS/DABCYL QFRET peptide cleavage; AID 743257; 2,900 compounds, 65% hits; shares compounds with ADAM17 inh;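 active = mean inhibition across replicates above the hit cutoff set in the primary screen, cut at about 8.5% in these data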
Numbers stand for hits; n = inactive; x = no result shown. Hits are enriched below; roughly 1.6% of the tested compounds scored in any of these assays.

SMILES	ADAM10 inh	Tn6 DDE FP	MT1-MMP act inh	ADAM17 inh	DDE Tn7 FP inh	ADAM10 ctr	ADAM17 confirm
COc1ccc(NC(=O)CN(C)C(=O)/C=C/c2cn(-c3ccccc3)nc2-c2ccc(C)cc2)cc1	n	n	n	13	n	n	10
CC(C)C[C@H](NC(=O)c1[nH]cnc1C(=O)N[C@@H](Cc1ccccc1)C(=O)OC(C)(C)C)C(=O)OCc1ccccc1	n	n	n	n	n	x	x
O=C(NCCc1ccccc1)OCc1cn(Cc2ccc(C(F)(F)F)cc2)nn1	n	n	x	n	n	x	x
Cc1ccc2cccc(Oc3ncnc4scc(-c5ccccc5)c34)c2n1	n	n	n	n	n	x	x
CCOc1ccc(-n2c(SCC(=O)Nc3ccccc3-c3ccccc3)nnc2-c2ccccc2)cc1	n	n	x	9.6	n	37.7	20.3
O=[N+]([O-])c1cc(Cl)c(O)c2ncccc12	n	n	n	10	n	n	11
C=Cc1ccc(C(=O)N(Cc2ccc(F)cc2)C(C(=O)N(C)C2CCCC2)c2ccc(OC)c(OC)c2)cc1 (configuration not stated)	n	n	x	n	n	x	x
COC(=O)[C@]12C[C@H](CC(=O)NCC34CC5CC(CC(C5)C3)C4)C(=O)N(Cc3ccccc3)C1=C[C@H](C(C)C)O[C@@H]2C1CC1	n	n	x	n	n	x	x
COc1cc(/C=N/n2c(-c3ccc4c(c3)NC(=O)CO4)csc2=Nc2cccc(C)c2)ccc1O	n	n	n	9.3	n	n	9.8
COC(=O)[C@]12C[C@H](CC(=O)NCCCCc3ccccc3)C(=O)N(Cc3cccc4ccccc34)C1=C[C@H](C(C)(C)C)O[C@@H]2C	n	n	x	n	n	x	x
O=C(OCCOc1cccc(Cl)c1)c1cc(S(=O)(=O)N2CCOCC2)ccc1F	n	n	n	10	n	n	n
CC1CCCN(c2ccc([N+](=O)[O-])s2)C1 (configuration not stated)	n	n	n	n	n	x	x
CC(=O)N(C)c1ccc(N=Nc2ccc3ncccc3c2)cc1	n	n	n	9.6	n	n	n
CC(CNc1ccc(Cl)cc1)(CNc1ccc(Cl)cc1)[N+](=O)[O-]	n	n	n	9.9	n	25	n
CCCCN1C(=O)C(O)=C(C(C)=O)C1c1ccc(OC)cc1OC (configuration not stated)	n	n	n	10	n	n	n
CCN(CC)c1ccc(NC(=O)CSc2nc3ccccc3c(=O)n2-c2cc(S(=O)(=O)N(C)C)ccc2C)cc1	n	n	n	10	n	21	15
O=C(CN1C(=O)NC2(CCCCCCC2)C1=O)NCc1ccc(Cl)cc1	n	n	n	11	n	n	n
Cc1cc(N/N=C/c2ccccc2Cl)nc(NCc2ccccc2)n1	n	n	n	11	n	n	n
CCCn1c(O)c(N=NC(=O)CNC(=O)Cc2ccc(OC)cc2)c2ccccc21	n	n	n	9.7	n	n	n
CN(C)CCCC1Sc2ccccc2Sc2ccccc21 (configuration not stated)	n	n	n	n	n	x	x
C[C@H](CO)N1C[C@H](C)[C@@H](CN(C)C(=O)Nc2ccc3c(c2)OCO3)Oc2ccc(NC(=O)Nc3ccc(C(F)(F)F)cc3)cc2C1=O	n	n	n	11	n	21	15
Cc1ccc(S(=O)(=O)N2CCCC(C(=O)Nc3c(C)n(C)n(-c4ccccc4)c3=O)C2)cc1C (configuration not stated)	n	n	x	n	n	x	x
CC(=O)C1=C(C)N(Cc2ccc(F)cc2)C(=S)NC1c1cccc(Cl)c1 (configuration not stated)	n	n	x	n	n	x	x
CCOC(=O)N1CCC(NC(=O)c2cc(S(=O)(=O)NCCc3ccccc3)ccc2F)CC1	n	n	n	n	n	x	x
